In ChEMBL document CHEMBL1129478, “Structure-activity relationship studies of novel 4-[2-[bis(4-fluorophenyl)methoxy]ethyl]-1-(3-phenylpropyl)piperidine analogs: synthesis and biological evaluation at the dopamine and serotonin transporter sites” (J Med Chem, 1996):

Experiments:
[1] = molecular target: Sodium-dependent dopamine transporter (Rattus norvegicus, UniProt P23977); assay: Binding affinity at dopamine transporter from rat striatal membrane tissue by [3H]CFT displacement.; type: tissue-based, Striatum
Sequence of Sodium-dependent dopamine transporter (P23977 whole entry): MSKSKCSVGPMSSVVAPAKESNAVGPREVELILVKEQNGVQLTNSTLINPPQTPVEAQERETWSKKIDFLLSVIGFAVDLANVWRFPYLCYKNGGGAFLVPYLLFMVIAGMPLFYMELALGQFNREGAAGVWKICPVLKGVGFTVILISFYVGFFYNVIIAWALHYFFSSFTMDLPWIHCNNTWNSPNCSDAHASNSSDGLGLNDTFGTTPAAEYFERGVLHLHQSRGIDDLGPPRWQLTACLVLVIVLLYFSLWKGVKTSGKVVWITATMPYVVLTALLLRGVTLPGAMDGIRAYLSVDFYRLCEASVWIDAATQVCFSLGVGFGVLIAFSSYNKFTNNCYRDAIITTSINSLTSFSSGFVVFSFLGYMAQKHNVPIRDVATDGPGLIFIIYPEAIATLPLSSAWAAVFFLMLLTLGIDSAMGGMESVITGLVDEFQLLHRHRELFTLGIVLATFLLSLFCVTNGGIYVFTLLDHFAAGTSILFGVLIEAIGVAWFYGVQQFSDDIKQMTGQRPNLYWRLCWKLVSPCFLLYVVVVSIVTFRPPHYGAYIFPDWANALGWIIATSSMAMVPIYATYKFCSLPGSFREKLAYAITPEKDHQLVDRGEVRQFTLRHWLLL
Method in brief: (§1)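 Rat striatal P2 membranes: tissue homogenised in 0.32 M sucrose, pellet polytronned in ice-cold 35 mM sodium phosphate, pH 7.4. Incubation 2 h on ice, final sodium phosphate 30 mM, final DMSO 0.5%. Five inhibitor concentrations set after range-finding. Mean ± SEM of 3–5 (DAT, [3H]CFT) or 2–3 (SERT, [3H]citalopram) independent experiments, each in triplicate.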

[2] = molecular target: Sodium-dependent serotonin transporter (Rattus norvegicus, UniProt P31652); assay: Binding affinity at serotonin transporter from rat brain striatal membrane by [3H]citalopram displacement.; type: tissue-based; method in brief: as §1
Sequence of Sodium-dependent serotonin transporter (P31652 whole entry): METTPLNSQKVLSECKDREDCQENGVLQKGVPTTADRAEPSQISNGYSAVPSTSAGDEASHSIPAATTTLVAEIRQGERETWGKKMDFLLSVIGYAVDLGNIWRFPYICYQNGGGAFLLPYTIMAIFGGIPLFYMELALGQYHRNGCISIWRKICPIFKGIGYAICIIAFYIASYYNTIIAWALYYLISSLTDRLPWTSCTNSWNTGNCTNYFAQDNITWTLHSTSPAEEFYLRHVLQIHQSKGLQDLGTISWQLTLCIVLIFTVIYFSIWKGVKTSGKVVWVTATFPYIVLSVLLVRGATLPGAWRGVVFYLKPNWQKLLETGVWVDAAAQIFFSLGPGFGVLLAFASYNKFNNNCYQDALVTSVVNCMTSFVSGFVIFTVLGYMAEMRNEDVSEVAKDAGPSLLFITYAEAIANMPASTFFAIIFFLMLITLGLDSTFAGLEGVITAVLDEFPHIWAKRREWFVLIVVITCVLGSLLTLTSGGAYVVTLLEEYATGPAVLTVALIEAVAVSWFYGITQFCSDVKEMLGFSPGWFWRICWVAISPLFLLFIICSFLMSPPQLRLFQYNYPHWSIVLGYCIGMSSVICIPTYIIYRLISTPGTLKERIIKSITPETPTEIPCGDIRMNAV

[3] = molecular target: Monoamine transporters; serotonin & dopamine (Rattus norvegicus) (UniProt P31652+P23977); assay: Selectivity for serotonin and dopamine transporters; type: protein assay
Sequence of Monoamine transporters; serotonin & dopamine (Rattus norvegicus) (P23977 whole entry, looked up): as the sequence (P23977 whole entry) above
Sequence of Monoamine transporters; serotonin & dopamine (Rattus norvegicus) (P31652 whole entry, looked up): as the sequence (P31652 whole entry) above

| Compound | IC50 [1] [nM] | IC50 [2] [nM] | Selectivity [3] |
| --- | --- | --- | --- |
| Fc1ccc(C(OCCC2CCN(CCCc3ccccc3)CC2)c2ccc(F)cc2)cc1 | 16.7 | 55 | 3.3 |
| Fc1ccc(C(OCCC2CCN(CCc3ccccc3)CC2)c2ccc(F)cc2)cc1 |  | 31.9 |  |
| c1ccc(CCN2CCC(COC(c3ccccc3)c3ccccc3)CC2)cc1 | 108 | 456 | 4.2 |
| c1ccc(CN2CCC(CCOC(c3ccccc3)c3ccccc3)CC2)cc1 | 15.2 | 743 | 49 |
| c1ccc(CN2CCC(COC(c3ccccc3)c3ccccc3)CC2)cc1 | 702 | 544 | 0.7 |
| c1ccc(CCN2CCC(CCOC(c3ccccc3)c3ccccc3)CC2)cc1 |  | 102 |  |
| Clc1ccc(C(OCCC2CCN(CCc3ccccc3)CC2)c2ccc(Cl)cc2)cc1 | 115 | 414 | 3.6 |
| Fc1ccc(C(OCC2CCN(Cc3ccccc3)CC2)c2ccc(F)cc2)cc1 | 126 | 761 | 6 |
| c1ccc(CCCN2CCC(COC(c3ccccc3)c3ccccc3)CC2)cc1 | 14.5 | 58 | 4 |
| Clc1ccc(C(OCCC2CCN(CCCc3ccccc3)CC2)c2ccc(Cl)cc2)cc1 | 65 | 224 | 3.5 |
| Fc1ccc(C(OCC2CCN(CCCc3ccccc3)CC2)c2ccc(F)cc2)cc1 | 13 | 112 | 8.6 |
| Fc1ccc(C(OCCC2CCN(Cc3ccccc3)CC2)c2ccc(F)cc2)cc1 | 9.7 | 198 | 20 |
| Fc1ccc(C(OCC2CCN(CCc3ccccc3)CC2)c2ccc(F)cc2)cc1 | 13.5 | 237 | 17.5 |
| Cc1ccc(C(OCCC2CCN(CCc3ccccc3)CC2)c2ccc(C)cc2)cc1 | 311 | 888 | 2.8 |
| COc1ccc(C(OCCC2CCN(CCCc3ccccc3)CC2)c2ccc(OC)cc2)cc1 | 255 | 340 | 1.3 |
| Brc1ccc(C(OCCC2CCN(CCCc3ccccc3)CC2)c2ccc(Br)cc2)cc1 | 159 | 835 | 5.2 |
| Brc1ccc(C(OCCC2CCN(CCc3ccccc3)CC2)c2ccc(Br)cc2)cc1 | 382 | 638 | 1.6 |
| c1ccc(CCCN2CCC(CCOC(c3ccccc3)c3ccccc3)CC2)cc1 | 12 | 232 | 20 |
